# Measured values published in ChEMBL document CHEMBL1158482, “Dopamine D2, D3, and D4 selective phenylpiperazines as molecular probes to explore the origins of subtype specific receptor binding” (J Med Chem, 2009).
# Key:
# Type in all cases: cell-based
# D(4) dopamine receptor [1] = target: T1, D(4) dopamine receptor (Homo sapiens, UniProt P21917); test: Displacement of [3H]spiperone from wild type human cloned dopamine D4 receptor expressed in HEK293 cells
# T1 sequence (P21917 whole entry): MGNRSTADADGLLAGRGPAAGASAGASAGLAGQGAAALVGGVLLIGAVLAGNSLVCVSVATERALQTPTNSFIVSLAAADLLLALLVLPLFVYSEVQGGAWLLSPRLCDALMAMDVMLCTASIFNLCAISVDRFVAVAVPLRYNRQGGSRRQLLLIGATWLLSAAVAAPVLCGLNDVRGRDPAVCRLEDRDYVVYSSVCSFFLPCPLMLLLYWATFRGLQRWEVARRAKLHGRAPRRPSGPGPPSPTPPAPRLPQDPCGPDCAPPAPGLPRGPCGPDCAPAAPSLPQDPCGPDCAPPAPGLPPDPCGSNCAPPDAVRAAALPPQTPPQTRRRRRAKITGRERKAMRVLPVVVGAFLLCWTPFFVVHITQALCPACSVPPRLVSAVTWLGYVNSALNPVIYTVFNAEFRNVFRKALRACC
# HEK293 [2] = test: Selectivity ratio of Ki for human cloned dopamine D2L receptor D3.32E mutant to Ki for wild type human cloned dopamine D2L receptor expressed in HEK293 cells
# Summary of the method: (§1)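 Wild-type or mutant receptor cDNA transiently transfected into HEK-293 cells, which were grown in MEM with 10% FBS at 37 °C and 5% CO2 and harvested 48 h after transfection. Membranes were homogenised and pelleted at 50000g. Competition against [3H]spiperone (0.1-0.7 nM final) used 20-200 μg/mL protein. Ki was derived from EC50, 2-18 independent experiments in triplicate. Ratios are mutant Ki over wild-type Ki.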
# HEK293 [3] = test: Selectivity ratio of Ki for human cloned dopamine D2L receptor V2.61F mutant to Ki for wild type human cloned dopamine D2L receptor expressed in HEK293 cells; summary of the method: as §1
# HEK293 [4] = test: Selectivity ratio of Ki for human cloned dopamine D2L receptor L2.64F mutant to Ki for wild type human cloned dopamine D2L receptor expressed in HEK293 cells; summary of the method: as §1
# HEK293 [5] = test: Selectivity ratio of Ki for human cloned dopamine D2L receptor FV3.28,3.29LM mutant to Ki for wild type human cloned dopamine D2L receptor expressed in HEK293 cells; summary of the method: as §1
# HEK293 [6] = test: Selectivity ratio of Ki for human cloned dopamine D2L receptor V2.61F/FV3.28,3.29LM mutant to Ki for wild type human cloned dopamine D2L receptor expressed in HEK293 cells; summary of the method: as §1
# HEK293 [7] = test: Selectivity ratio of Ki for human cloned dopamine D2L receptor E181V/I183S mutant to Ki for wild type human cloned dopamine D2L receptor expressed in HEK293 cells; summary of the method: as §1
# HEK293 [8] = test: Selectivity ratio of Ki for human cloned dopamine D2L receptor H6.55A mutant to Ki for wild type human cloned dopamine D2L receptor expressed in HEK293 cells; summary of the method: as §1
# HEK293 [9] = test: Selectivity ratio of Ki for human cloned dopamine D2L receptor H6.55F mutant to Ki for wild type human cloned dopamine D2L receptor expressed in HEK293 cells; summary of the method: as §1
# HEK293 [10] = test: Selectivity ratio of Ki for human cloned dopamine D3 receptor D3.32E mutant to Ki for wild type human cloned dopamine D3 receptor expressed in HEK293 cells; summary of the method: as §1
# HEK293 [11] = test: Selectivity ratio of Ki for human cloned dopamine D3 receptor V2.61F mutant to Ki for wild type human cloned dopamine D3 receptor expressed in HEK293 cells; summary of the method: as §1
# HEK293 [12] = test: Selectivity ratio of Ki for human cloned dopamine D3 receptor L2.64F mutant to Ki for wild type human cloned dopamine D3 receptor expressed in HEK293 cells; summary of the method: as §1
# HEK293 [13] = test: Selectivity ratio of Ki for human cloned dopamine D3 receptor FV3.28,3.29LM mutant to Ki for wild type human cloned dopamine D3 receptor expressed in HEK293 cells; summary of the method: as §1
# HEK293 [14] = test: Selectivity ratio of Ki for human cloned dopamine D3 receptor V2.61F/FV3.28,3.29LM mutant to Ki for wild type human cloned dopamine D3 receptor expressed in HEK293 cells; summary of the method: as §1
# HEK293 [15] = test: Selectivity ratio of Ki for human cloned dopamine D3 receptor V180E/S182I mutant to Ki for wild type human cloned dopamine D3 receptor expressed in HEK293 cells; summary of the method: as §1
# HEK293 [16] = test: Selectivity ratio of Ki for human cloned dopamine D3 receptor H6.55A mutant to Ki for wild type human cloned dopamine D3 receptor expressed in HEK293 cells; summary of the method: as §1
# CHO [17] = test: Selectivity ratio of Ki for human cloned dopamine D2L receptor to Ki for human cloned dopamine D3 receptor expressed in CHO cells
# CHO [18] = test: Selectivity ratio of Ki for human cloned dopamine D2L receptor to Ki for human cloned dopamine D4 receptor expressed in CHO cells
# D(2) dopamine receptor [19] = target: T2, D(2) dopamine receptor (Homo sapiens, UniProt P14416); test: Displacement of [3H]spiperone from wild type human cloned dopamine D2L receptor expressed in HEK293 cells
# [20] = Displacement of [3H]spiperone from human cloned dopamine D2L receptor D3.32E mutant expressed in HEK293 cells
# Summary of the method: (§2)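 Wild-type or mutant receptor cDNA transiently transfected into HEK-293 cells (CaHPO4 or TransIT-293), grown in MEM with 10% FBS at 37 °C, 5% CO2, harvested 48 h post-transfection. Membranes prepared by homogenization and spin at 50000g.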
# [21] = Displacement of [3H]spiperone from human cloned dopamine D2L receptor V2.61F mutant expressed in HEK293 cells; summary of the method: as §2
# [22] = Displacement of [3H]spiperone from human cloned dopamine D2L receptor L2.64F mutant expressed in HEK293 cells; summary of the method: as §2
# [23] = Displacement of [3H]spiperone from human cloned dopamine D2L receptor FV3.28,3.29LM mutant expressed in HEK293 cells; summary of the method: as §2
# [24] = Displacement of [3H]spiperone from human cloned dopamine D2L receptor V2.61F/FV3.28,3.29LM mutant expressed in HEK293 cells; summary of the method: as §2
# D(2) dopamine receptor [25] = target: D(2) dopamine receptor (Homo sapiens, UniProt P14416, E181V/I183S); test: Displacement of [3H]spiperone from human cloned dopamine D2L receptor E181V/I183S mutant expressed in HEK293 cells; summary of the method: as §1
# [26] = Displacement of [3H]spiperone from human cloned dopamine D2L receptor H6.55A mutant expressed in HEK293 cells; summary of the method: as §2
# [27] = Displacement of [3H]spiperone from human cloned dopamine D2L receptor H6.55F mutant expressed in HEK293 cells; summary of the method: as §2
# D(3) dopamine receptor [28] = target: T3, D(3) dopamine receptor (Homo sapiens, UniProt P35462); test: Displacement of [3H]spiperone from wild type human cloned dopamine D3 receptor expressed in HEK293 cells
# D(3) dopamine receptor [29] = target: D(3) dopamine receptor (Homo sapiens, UniProt P35462, D110E); test: Displacement of [3H]spiperone from human cloned dopamine D3 receptor D3.32E mutant expressed in HEK293 cells
# D(3) dopamine receptor [30] = target: D(3) dopamine receptor (Homo sapiens, UniProt P35462, V87F); test: Displacement of [3H]spiperone from human cloned dopamine D3 receptor V2.61F mutant expressed in HEK293 cells
# D(3) dopamine receptor [31] = target: T3, D(3) dopamine receptor; test: Displacement of [3H]spiperone from human cloned dopamine D3 receptor L2.64F mutant expressed in HEK293 cells
# D(3) dopamine receptor [32] = target: T3, D(3) dopamine receptor; test: Displacement of [3H]spiperone from human cloned dopamine D3 receptor FV3.28,3.29LM mutant expressed in HEK293 cells
# D(3) dopamine receptor [33] = target: D(3) dopamine receptor (Homo sapiens, UniProt P35462, F106L/V107M/V87F); test: Displacement of [3H]spiperone from human cloned dopamine D3 receptor V2.61F/FV3.28,3.29LM mutant expressed in HEK293 cells
# D(3) dopamine receptor [34] = target: D(3) dopamine receptor (Homo sapiens, UniProt P35462, S182I/V180E); test: Displacement of [3H]spiperone from human cloned dopamine D3 receptor V180E/S182I mutant expressed in HEK293 cells
# D(3) dopamine receptor [35] = target: D(3) dopamine receptor (Homo sapiens, UniProt P35462, H349A); test: Displacement of [3H]spiperone from human cloned dopamine D3 receptor H6.55A mutant expressed in HEK293 cells
# D(2) dopamine receptor [36] = target: T2, D(2) dopamine receptor; test: Displacement of [3H]spiperone from human cloned dopamine D2L receptor expressed in CHO cells
# D(3) dopamine receptor [37] = target: T3, D(3) dopamine receptor; test: Displacement of [3H]spiperone from human cloned dopamine D3 receptor expressed in CHO cells
# D(4) dopamine receptor [38] = target: T1, D(4) dopamine receptor; test: Displacement of [3H]spiperone from human cloned dopamine D4 receptor expressed in CHO cells
# Summary of the method: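 Membranes from CHO cells stably expressing human D4 (Bmax 700-1800 fmol/mg). Curves fit by nonlinear regression, sigmoid model giving IC50 and slope; Ki ± SEM from 2-9 experiments in triplicate.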
# T3 sequence (P35462 whole entry): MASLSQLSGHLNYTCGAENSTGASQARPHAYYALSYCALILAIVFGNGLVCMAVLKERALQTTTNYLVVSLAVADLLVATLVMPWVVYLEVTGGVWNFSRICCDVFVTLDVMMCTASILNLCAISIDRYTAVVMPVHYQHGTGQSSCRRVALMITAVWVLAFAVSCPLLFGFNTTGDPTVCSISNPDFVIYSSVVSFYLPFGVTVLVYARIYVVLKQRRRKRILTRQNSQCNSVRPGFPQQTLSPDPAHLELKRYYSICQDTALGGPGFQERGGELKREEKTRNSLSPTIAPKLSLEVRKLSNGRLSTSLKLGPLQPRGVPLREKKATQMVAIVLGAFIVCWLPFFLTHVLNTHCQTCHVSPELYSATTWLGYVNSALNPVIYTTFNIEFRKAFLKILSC
# T2 sequence (P14416 whole entry): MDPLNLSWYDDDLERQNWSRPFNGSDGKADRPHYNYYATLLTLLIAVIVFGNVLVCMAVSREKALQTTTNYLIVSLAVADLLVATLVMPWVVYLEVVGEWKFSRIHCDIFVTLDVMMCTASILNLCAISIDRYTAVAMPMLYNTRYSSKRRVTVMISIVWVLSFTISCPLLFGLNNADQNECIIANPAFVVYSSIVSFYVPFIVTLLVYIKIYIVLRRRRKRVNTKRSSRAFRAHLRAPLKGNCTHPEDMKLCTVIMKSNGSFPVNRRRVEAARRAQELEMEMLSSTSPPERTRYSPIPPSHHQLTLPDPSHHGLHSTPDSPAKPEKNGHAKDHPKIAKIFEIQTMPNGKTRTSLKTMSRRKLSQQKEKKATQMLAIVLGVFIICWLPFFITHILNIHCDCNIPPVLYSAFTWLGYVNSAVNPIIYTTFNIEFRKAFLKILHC
# D(3) dopamine receptor (Homo sapiens, UniProt P35462, S182I/V180E), sequence (P35462 as listed by the source V180E/S182I): as the sequence (P35462 whole entry) above, with G9S, V180E, S182I counted along it
# D(3) dopamine receptor (Homo sapiens, UniProt P35462, H349A), sequence (P35462 as listed by the source H349A): as the sequence (P35462 whole entry) above, with G9S, H349A counted along it
# D(3) dopamine receptor (Homo sapiens, UniProt P35462, D110E), sequence (P35462 as listed by the source D110E): as the sequence (P35462 whole entry) above, with G9S, D110E counted along it
# D(3) dopamine receptor (Homo sapiens, UniProt P35462, F106L/V107M/V87F), sequence (P35462 as listed by the source V87F/F106L/V107M): as the sequence (P35462 whole entry) above, with G9S, V87F, F106L, V107M counted along it
# D(3) dopamine receptor (Homo sapiens, UniProt P35462, V87F), sequence (P35462 as listed by the source V87F): as the sequence (P35462 whole entry) above, with G9S, V87F counted along it
# D(2) dopamine receptor (Homo sapiens, UniProt P14416, E181V/I183S), sequence (P14416 whole entry E181V/I183S): as the sequence (P14416 whole entry) above, with E181V, I183S counted along it
Structure (SMILES),Ki (D(4) dopamine receptor [1]),Ratio Ki (HEK293 [2]),Ratio Ki (HEK293 [3]),Ratio Ki (HEK293 [4]),Ratio Ki (HEK293 [5]),Ratio Ki (HEK293 [6]),Ratio Ki (HEK293 [7]),Ratio Ki (HEK293 [8]),Ratio Ki (HEK293 [9]),Ratio Ki (HEK293 [10]),Ratio Ki (HEK293 [11]),Ratio Ki (HEK293 [12]),Ratio Ki (HEK293 [13]),Ki [20],Ki [21],Ki [22],Ki [23],Ki [24],Ki [26],Ki [27],further results
Clc1ccc(N2CCN(Cc3cc4ccccn4n3)CC2)cc1,6.8 nM,2.2,0.53,0.89,0.13,0.03,19,0.14,0.7,1.4,1.1,0.19,0.09,5100 nM,1200 nM,2000 nM,300 nM,66 nM,320 nM,1600 nM,Ratio Ki (HEK293 [14]): 0.009; Ratio Ki (HEK293 [15]): 0.31; Ratio Ki (HEK293 [16]): 0.005; Ratio Ki (CHO [17]): 0.64; Ratio Ki (CHO [18]): 1500; Ki (D(2) dopamine receptor [19]): 2300 nM; Ki (D(2) dopamine receptor [25]): 47000 nM; Ki (D(3) dopamine receptor [28]): 8300 nM; Ki (D(3) dopamine receptor [29]): 12000 nM; Ki (D(3) dopamine receptor [30]): 9200 nM; Ki (D(3) dopamine receptor [31]): 1600 nM; Ki (D(3) dopamine receptor [32]): 730 nM; Ki (D(3) dopamine receptor [33]): 76 nM; Ki (D(3) dopamine receptor [34]): 2500 nM; Ki (D(3) dopamine receptor [35]): 46 nM
COc1ccccc1N1CCN(CCCNC(=O)c2cnn3ccccc23)CC1,,,,,,,,,,,,,,720 nM,450 nM,390 nM,110 nM,83 nM,1.6 nM,69 nM,
COc1ccccc1N1CCN(Cc2cc3ccccn3n2)CC1,2.3 nM,4.4,0.27,1.8,0.13,0.15,10.5,0.18,1.2,0.9,3,0.9,0.06,1500 nM,94 nM,610 nM,46 nM,54 nM,63 nM,590 nM,Ratio Ki (HEK293 [14]): 0.07; Ratio Ki (HEK293 [15]): 0.44; Ratio Ki (HEK293 [16]): 0.08; Ki (D(2) dopamine receptor [36]): 280 nM; Ki (D(3) dopamine receptor [37]): 1200 nM; Ki (D(4) dopamine receptor [38]): 1.2 nM; Ratio Ki (CHO [17]): 0.23; Ratio Ki (CHO [18]): 230; Ki (D(2) dopamine receptor [19]): 350 nM; Ki (D(2) dopamine receptor [25]): 3600 nM; Ki (D(3) dopamine receptor [28]): 770 nM; Ki (D(3) dopamine receptor [29]): 680 nM; Ki (D(3) dopamine receptor [30]): 2300 nM; Ki (D(3) dopamine receptor [31]): 720 nM; Ki (D(3) dopamine receptor [32]): 44 nM; Ki (D(3) dopamine receptor [33]): 51 nM; Ki (D(3) dopamine receptor [34]): 340 nM; Ki (D(3) dopamine receptor [35]): 61 nM
